This is an account of results in ChEMBL document CHEMBL1125570 (J Med Chem, 1992).

One may read the Ki as a measure of affinity in units of concentration, obtained from inhibition or displacement. A lower Ki goes with tighter binding. For orientation: IC50 means the concentration that inhibits the measured activity by half. High values mean a need for much substance, low ones inhibition by little substance.

The target in assay [1] is Serotonin 2 (5-HT2) receptor (Rattus norvegicus, UniProt P14842). Kind of assay: Binding affinity against 5-hydroxytryptamine 2 receptor in rat using [3H]ketanserin as radioligand. The method, boiled down:
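Male Sprague-Dawley rat (200–250 g) frontal cortex membranes in 50 mM Tris·HCl/0.5 mM EDTA/10 mM MgCl2, pH 7.4, plus 0.1% ascorbate and 10⁻⁵ M pargyline. Nonspecific binding defined by 1.0 μM cinanserin. Run in triplicate, 15 min at 37 °C, then filtration. Ki = IC50/(1 + D*/KD*).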

Assay [2] has as its target T1, Serotonin 2 (5-HT2) receptor (Rattus norvegicus) (UniProt P30994+P08909+P14842). The experiment in a line: Selectivity ratio for 5-HT1C compared to 5-HT2 receptors. It counts as protein assay. The method, boiled down:
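Ratio of 5-HT1C Ki over 5-HT2 Ki. Both come from rat frontal cortex competition assays run in triplicate for 15 min at 37 °C. The 5-HT1C assay used 1 nM [3H]mesulergine with 100 nM spiperone present. […] Ki values were derived from IC50 by Cheng–Prusoff.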

Assay [3] addresses T2, 5-hydroxytryptamine receptor 2C (Rattus norvegicus, UniProt P08909).
T2 sequence (P08909 whole entry): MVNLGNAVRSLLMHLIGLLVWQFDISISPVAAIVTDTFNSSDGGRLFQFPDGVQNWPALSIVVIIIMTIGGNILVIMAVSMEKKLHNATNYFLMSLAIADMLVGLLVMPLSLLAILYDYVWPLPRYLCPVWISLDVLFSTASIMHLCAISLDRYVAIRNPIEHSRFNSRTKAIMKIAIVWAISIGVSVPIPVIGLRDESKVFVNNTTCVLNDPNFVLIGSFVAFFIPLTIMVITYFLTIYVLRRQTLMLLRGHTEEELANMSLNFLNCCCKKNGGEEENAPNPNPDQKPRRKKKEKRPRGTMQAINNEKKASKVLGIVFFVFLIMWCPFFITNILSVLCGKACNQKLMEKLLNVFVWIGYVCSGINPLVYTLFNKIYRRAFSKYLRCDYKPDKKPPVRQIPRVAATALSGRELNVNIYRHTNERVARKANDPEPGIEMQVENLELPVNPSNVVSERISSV
The experiment in a line: Binding affinity against 5-hydroxytryptamine 1C receptor in rat using [3H]mesulergine as radioligand. The method, boiled down:
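Rat frontal cortex homogenate (male Sprague-Dawley, 200–250 g), washed in 50 mM Tris·HCl, 0.5 mM EDTA, 10 mM MgCl2, pH 7.4, with 0.1% ascorbate and 10⁻⁵ M pargyline. 10 mg wet tissue, 1 nM [3H]mesulergine, 100 nM spiperone to block 5-HT2 sites, nonspecific binding with 1.0 μM mianserin. Incubated 15 min at 37 °C, triplicates, filtration. Ki from IC50 via Cheng–Prusoff.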

Assay [4] concerns the target T3, Serotonin 2 (5-HT2) receptor (Rattus norvegicus, UniProt P30994+P08909+P14842). The experiment in a line: Inhibitory activity against 5-hydroxytryptamine 2 receptor. Type of assay: protein assay. The method, boiled down: (§1)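 Male Sprague-Dawley rat (200–250 g) frontal cortex membranes in 50 mM Tris·HCl/0.5 mM EDTA/10 mM MgCl2, pH 7.4, plus 0.1% ascorbate and 10⁻⁵ M pargyline. […] Nonspecific binding defined by 1.0 μM cinanserin. Run in triplicate, 15 min at 37 °C, then filtration. Ki = IC50/(1 + D*/KD*).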

Assay [5] deals with T3, Serotonin 2 (5-HT2) receptor. Kind of assay: Binding affinity against 5-Hydroxy tryptamine 2 (5-hydroxytryptamine 2)receptor. Type of assay: protein assay.
Assay [6] has as its target T2, 5-hydroxytryptamine receptor 2C. Kind of assay: Binding affinity against 5-hydroxytryptamine 1C receptor.
Assay [7] deals with T3, Serotonin 2 (5-HT2) receptor. Kind of assay: Inhibitory constant against 5-hydroxytryptamine 2 receptor. It counts as protein assay. The method, boiled down:
as §1

For assay [8], the target named is T1, Serotonin 2 (5-HT2) receptor (Rattus norvegicus). Kind of assay: Selectivity for 5-HT1C and 5-HT2 receptors, ratio of Ki. Type of assay: protein assay. The method, boiled down:
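Both come from rat frontal cortex competition assays run in triplicate for 15 min at 37 °C. The 5-HT1C assay used 1 nM [3H]mesulergine with 100 nM spiperone present. Ki values were derived from IC50 by Cheng–Prusoff.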

T1 sequence (P14842 whole entry, looked up, one chain of several): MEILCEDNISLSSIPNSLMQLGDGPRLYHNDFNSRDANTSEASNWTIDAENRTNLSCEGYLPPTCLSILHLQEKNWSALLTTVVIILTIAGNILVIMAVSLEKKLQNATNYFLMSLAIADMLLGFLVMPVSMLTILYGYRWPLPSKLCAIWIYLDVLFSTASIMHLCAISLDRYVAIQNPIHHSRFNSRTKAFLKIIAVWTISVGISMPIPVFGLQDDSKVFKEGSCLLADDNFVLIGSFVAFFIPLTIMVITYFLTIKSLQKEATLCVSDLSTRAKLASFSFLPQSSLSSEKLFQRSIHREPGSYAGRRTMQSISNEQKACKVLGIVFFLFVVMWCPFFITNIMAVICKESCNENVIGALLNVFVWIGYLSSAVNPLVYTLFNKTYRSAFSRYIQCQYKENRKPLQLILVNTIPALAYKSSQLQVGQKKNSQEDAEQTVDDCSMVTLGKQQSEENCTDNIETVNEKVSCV
T1 sequence (P30994 whole entry, looked up, one chain of several): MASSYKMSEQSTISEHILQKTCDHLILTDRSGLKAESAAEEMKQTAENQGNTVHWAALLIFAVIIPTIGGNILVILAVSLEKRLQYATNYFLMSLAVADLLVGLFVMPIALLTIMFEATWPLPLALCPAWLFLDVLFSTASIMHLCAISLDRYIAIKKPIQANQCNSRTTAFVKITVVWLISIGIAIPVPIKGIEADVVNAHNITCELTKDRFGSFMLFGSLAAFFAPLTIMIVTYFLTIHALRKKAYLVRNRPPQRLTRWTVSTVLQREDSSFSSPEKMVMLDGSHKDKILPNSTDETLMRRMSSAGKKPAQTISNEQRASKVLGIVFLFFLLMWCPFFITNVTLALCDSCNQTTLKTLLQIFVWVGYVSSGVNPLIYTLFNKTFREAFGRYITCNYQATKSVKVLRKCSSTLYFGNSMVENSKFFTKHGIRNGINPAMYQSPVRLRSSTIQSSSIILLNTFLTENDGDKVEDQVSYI

Regarding `O=C(O)/C=C\C(=O)O.O=C(c1ccccc1)C1CCN(CCn2c(=O)[nH]c3ccccc3c2=O)CC1`, the Ki in assay [1] came to 6.5 nM; in assay [3], 760 nM. In addition, the Ratio in assay [2] came out at 115.

With `CN1CCC(C(=O)c2ccc(F)cc2)CC1`, the results for the Ki in assay [1] and in assay [3] were 125 nM and 1510 nM, respectively. Further, the Ratio in assay [2] amounted to 12.

On to `O=C(c1ccc(F)cc1)C1CCNCC1`, for which the Ki amounted to 430 nM in assay [1] and 1100 nM in assay [3]. In addition, in assay [2], the Ratio amounted to 2.

Turning to `O=C(c1ccccc1)C1CCNCC1`, the Ki in assay [1] is 3320 nM; in assay [3], more than 10000 nM. Also, the Ratio in assay [2] was more than 3.

Take `O=C(O)C(=O)O.O=c1[nH]c2ccccc2c(=O)n1CCN1CCC(C(O)c2ccccc2)CC1` (configuration not stated): the Ki in assay [1] was 655 nM; in assay [3], more than 10000 nM. Also, the Ratio in assay [2] is more than 15.

With `CN1CCN(Cc2ccc(F)cc2)CC1.Cl.Cl`, the Ki in assay [1] and in assay [3] was more than 10000 nM each time.

Consider `O=C1NCCN1CCN1CCN(C2CC(c3ccc(F)cc3)c3ccccc32)CC1` (configuration not stated), for which the IC50 in assay [4] amounted to 3.4 nM.

On to `O=C(O)/C=C\C(=O)O.O=c1[nH]c2ccccc2c(=O)n1CCNCCCCc1ccccc1`, for which the values for the Ki in assay [1] and in assay [3] were 180 nM and more than 10000 nM, respectively. Also, the Ratio in assay [2] is more than 50.

For `Cl.O=c1[nH]c2ccccc2c(=O)n1CCN1CCCCC1`, the inhibition constant Ki in assay [1] and in assay [3] was more than 10000 nM in each case.

In turn, `CN1CCN(C2CC(c3ccc(F)cc3)c3ccccc32)CC1` (single isomer, unassigned; (+)) gave an IC50 in assay [4] of 4.9 nM.

Consider `CCN1CCC(C(=O)c2ccc(F)cc2)CC1`, for which the Ki in assay [1] amounted to 260 nM; in assay [3] it was 3160 nM. Besides, the Ratio in assay [2] was found to be 12.

On to `OC(c1ccccc1)C1CCN(CCc2ccc(F)cc2)CC1` (configuration not stated), for which the IC50 in assay [4] is listed as 0.9 nM.

For the compound `O=C(c1ccc(F)cc1)C1CCN(CCn2c(=O)[nH]c3ccccc3c2=O)CC1` [KETANSERIN], in assay [3], the Ki was 50 nM.

On to `O=C(O)C(=O)O.O=C(c1ccc(F)cc1)C1CCN(CCCCc2ccccc2)CC1`, for which the Ki in assay [1] is 5.3 nM; in assay [3] it was 620 nM. Moreover, in assay [2], the Ratio amounted to 120.

`CN(C)CCn1c(=O)[nH]c2ccccc2c1=O`: the Ki in assay [1] and in assay [3] was more than 10000 nM in each case.

In the case of `CN(CCCc1ccccc1)CCn1c(=O)[nH]c2ccccc2c1=O.O=C(O)C(=O)O`, the inhibitory constant (Ki) stood at 640 nM in assay [1] and 1390 nM in assay [3]. Further, the Ratio in assay [2] is 2.

Consider `O=C(O)C(=O)O.O=C(c1ccc(F)cc1)C1CCN(Cc2ccccc2)CC1`, for which the results for the Ki in assay [1] and in assay [3] were 25 nM and 3000 nM, respectively. The Ratio in assay [2] amounted to 120.

As for `O=C(NCCN1CCC(C(=O)c2ccc(F)cc2)CC1)c1ccccc1.O=C(O)C(=O)O`, the Ki in assay [1] amounted to 16 nM; in assay [3], 1610 nM. The Ratio in assay [2] amounted to 100.

Consider `c1ccc(CN2CCNCC2)cc1`, for which the Ki in assay [1] and in assay [3] was more than 10000 nM in each case.

As to `O=C(O)/C=C\C(=O)O.O=c1[nH]c2ccccc2c(=O)n1CCNCCCc1ccccc1`, the inhibitory constant (Ki) in assay [1] was 660 nM; in assay [3] it was more than 10000 nM. Moreover, the Ratio in assay [2] was more than 10.

On to `c1ccc(CC2CCNCC2)cc1`, for which the inhibition constant Ki in assay [5] and in assay [6] was more than 10000 nM each time.

In assay [7], `OC(c1ccccc1)C1CCN(CCc2ccccc2)CC1` (configuration not stated) [GLEMANSERIN] gave a Ki of 12.5 nM. This counts as double-digit nanomolar.

Turning to `O=C(c1ccccc1)N1CCNCC1`, the Ki in assay [1] and in assay [3] was more than 10000 nM in each case.

For the compound `O=C(O)/C=C\C(=O)O.O=c1[nH]c2ccccc2c(=O)n1CCN1CCC(Cc2ccccc2)CC1`, the Ki in assay [1] is 32 nM; in assay [3] it was 970 nM. The Ratio in assay [2] came out at 30.

With `Cl.NCCn1c(=O)[nH]c2ccccc2c1=O`, the Ki in assay [1] and in assay [3] was more than 10000 nM each time.

With `CN1CCN(C(=O)c2ccc(F)cc2)CC1`, the inhibition constant Ki in assay [1] and in assay [3] was more than 10000 nM throughout.

Turning to `CN1CCN(CCn2c(=O)[nH]c3ccccc3c2=O)CC1.Cl.Cl`, the Ki in assay [1] and in assay [3] was more than 10000 nM each time.

Regarding `O=C(NCCN1CCC(C(=O)c2ccc(F)cc2)CC1)Nc1ccccc1.O=C(O)C(=O)O`, the Ki was 4.3 nM in assay [1] and 200 nM in assay [3]. Also, the Ratio in assay [2] was found to be 50.

Regarding `Cl.O=C(CCCN1CCC(C(=O)c2ccc(F)cc2)CC1)c1ccccc1`, the figures for the Ki in assay [1] and in assay [3] were 6.5 nM and 350 nM, respectively. The Ratio in assay [2] was determined as 50.

As to `CCN1CCC(C(O)c2ccc(F)cc2)CC1.O=C(O)/C=C\C(=O)O` (configuration not stated), the Ki in assay [1] and in assay [3] was more than 10000 nM each time.

Turning to `CN1CCC(Cc2ccccc2)CC1.Cl`, the Ki ratio in assay [8] was more than 2. The figures for the Ki in assay [5] and in assay [6] were 3870 nM and more than 10000 nM, respectively.

`O=C(O)C(=O)O.O=C(c1ccc(F)cc1)C1CCN(CCCCCc2ccccc2)CC1`: the figures for the Ki in assay [1] and in assay [3] were 10 nM and 420 nM, respectively. Besides, the Ratio in assay [2] was found to be 40.

As for `CN1CCN(C(=O)c2ccccc2)CC1`, the Ki in assay [1] and in assay [3] was more than 10000 nM in each case.

With `O=C(O)C(=O)O.O=C(c1ccc(F)cc1)C1CCN(CCc2ccccc2)CC1`, the Ki in assay [1] stood at 8.5 nM; in assay [3], 145 nM. Further, the Ratio in assay [2] is 15.

On to `O=C(O)C(=O)O.O=c1[nH]c2ccccc2c(=O)n1CCN1CCC(Cc2ccc(F)cc2)CC1`, for which the Ki in assay [1] came to 12 nM; in assay [3] it was 200 nM. The Ratio in assay [2] was found to be 17.

On to `O=C(O)C(=O)O.O=C(c1ccc(F)cc1)C1CCN(CCCc2ccccc2)CC1`, for which the Ki in assay [1] worked out at 16 nM; in assay [3], 940 nM. Besides, the Ratio in assay [2] was 60.
